Hits are enriched below; roughly 4.3% of the tested compounds scored in any of these assays.
SMARCA2 activ = increases SMARCA2 function in MMTV reporter cells. MG213 cells, MMTV-luciferase reporter, dexamethasone, overnight. activation, % at 9.1 µM. 370,000 compounds, 1% hits. AID 652017; in the data active means activation above about 7.8%;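 further: 0% = vehicle wells and 100% = reference activator wells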
Hep lipid drop = hepatic lipid droplet formation modulation; AML12 mouse hepatocytes, oleate lipid droplets, BODIPY imaging; inhibition, % at 6.5 µM; 240,000 compounds, 0.4% hits; AID 1656;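 active means lipid droplet intensity inhibited by at least 50%, with more than 500 cells counted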
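Material – mouse AML12 hepatocyte cell line, fixed after treatment · Compound dosing – one dose, 6.5 µM compound · Times – compound with oleate, overnight · Measured by – Image-based BODIPY and DAPI two-channel analysis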
SR-BI DiI inh = blocks mouse SR-BI lipid uptake from DiI-HDL; Q61009; ldlA[mSR-BI] CHO cells, DiI-HDL uptake fluorescence, 3 h; inhibition, % at 12.5 µM; 320,000 compounds, 0.96% hits;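 active means mean replicate inhibition of at least 70% and a set share of replicates each scoring 70 or more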;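 further: 0% = median of neutral control wells and 100% = median of positive control wells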
AHR act = activators of human aryl hydrocarbon receptor; 320,000 compounds, 2.5% hits; activation, % at 5 µM; P35869; AHR-responsive luciferase reporter cells, luminescence; in the data active means activation above about 47%;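 further: 0% = vehicle wells and 100% = reference agonist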
Target sequence (P35869 whole entry, looked up): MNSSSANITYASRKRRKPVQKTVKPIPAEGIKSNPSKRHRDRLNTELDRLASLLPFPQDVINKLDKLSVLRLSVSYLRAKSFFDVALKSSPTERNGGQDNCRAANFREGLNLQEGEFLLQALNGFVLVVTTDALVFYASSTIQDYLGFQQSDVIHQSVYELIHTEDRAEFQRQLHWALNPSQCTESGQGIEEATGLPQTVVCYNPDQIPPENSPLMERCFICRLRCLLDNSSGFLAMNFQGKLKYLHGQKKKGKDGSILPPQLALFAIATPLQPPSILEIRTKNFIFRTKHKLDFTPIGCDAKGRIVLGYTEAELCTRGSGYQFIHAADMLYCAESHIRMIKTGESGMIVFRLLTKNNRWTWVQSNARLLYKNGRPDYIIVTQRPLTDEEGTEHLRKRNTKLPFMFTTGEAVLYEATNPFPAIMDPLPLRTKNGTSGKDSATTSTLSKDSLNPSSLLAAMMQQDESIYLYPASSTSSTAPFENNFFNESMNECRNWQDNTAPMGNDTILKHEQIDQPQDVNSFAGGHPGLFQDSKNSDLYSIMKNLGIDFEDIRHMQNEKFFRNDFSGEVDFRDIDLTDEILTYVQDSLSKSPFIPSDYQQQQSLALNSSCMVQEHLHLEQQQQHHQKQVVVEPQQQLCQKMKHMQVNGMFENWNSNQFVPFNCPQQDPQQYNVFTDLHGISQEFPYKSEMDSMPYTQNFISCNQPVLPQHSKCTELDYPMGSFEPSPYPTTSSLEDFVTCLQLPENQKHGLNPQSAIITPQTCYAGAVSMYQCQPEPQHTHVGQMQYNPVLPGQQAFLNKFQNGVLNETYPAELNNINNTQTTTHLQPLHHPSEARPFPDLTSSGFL
SR-BI uptake up = enhances SR-BI lipid uptake from DiI-HDL | CHO ldlA[mSR-BI] cells, DiI-HDL uptake fluorescence, 3 h; 100 = double the neutral-control signal | activation, % at 12.5 µM | 320,000 compounds, 0.096% hits | AID 504775;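 active means mean replicate activation of at least 60% and every replicate at or above 60%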;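 further: 0% = median plate neutral-control signal and 100% = twice that signal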
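Test system: SR-BI-overexpressing, LDLR-lacking CHO cells; Also added: labelled HDL, 10 µg/mL; Measured by: bottom-read cell fluorescence after medium removal, ex 550/em 595 nm; Timing: 3 h uptake period with compound, 37 °C; Buffer or medium: F12, 0.5% BSA, 25 mM HEPES; Doses: single compound concentration, delivered by pin transfer.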
Yeast superoxide = lowers age-related superoxide in aged yeast cells; S. cerevisiae aged cells, superoxide DHE fluorescence; stronger effect = lower value; superoxide response (% of plate mean), % at 10 µM; 330,000 compounds, 0.18% hits;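 active means superoxide response under a set limit, about three screen SD below normal, cut at about 65% in these data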;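 further: yeast aged for seven days with compound at 30 °C before DHE staining; 100% = average MFI of all compound-treated wells on the plate with controls excluded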
AHR act confirm = confirmation of human aryl hydrocarbon receptor activators; shares compounds with AHR act; human cells, AHR-responsive luciferase reporter, luminescence; activation, % at 9 µM; 2,300 compounds, 87% hits; in the data active means activation above about 49%;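 further: HepG2 hepatoma cells carrying a DRE-driven firefly luciferase reporter; 0% = vehicle wells and 100% = reference agonist wells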
PXR counter = counter-screen for AHR activators: human PXR activators; shares compounds with AHR act; cell-based PXR reporter, luciferase luminescence; activation, % at 11.6 µM; 2,300 compounds, 88% hits; AID 434939; in the data active means activation above about 11%;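 further: human hepatoma DPX-2 cells expressing full-length human PXR; 0% = DMSO and 100% = reference agonist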
* = called active by the depositor; ? = inconclusive; / = not tested or not shown.

SMILES	SMARCA2 activ	Hep lipid drop	SR-BI DiI inh	AHR act	SR-BI uptake up	Yeast superoxide	AHR act confirm	PXR counter
Cc1nc(NC(=O)c2ccc(Cl)cc2)nc2cc3c(cc12)OCO3	-4	24	-37	91*	37	93	71*	17*
Cc1cc(C)c2sc(NC(=O)C3CC3)nc2c1	0	-6	20	106*	-20	78	117*	59*
CCn1c2ccccc2c2nn(C)c(=N)nc21	1	-4	-2	3	2	81	/	/
COC(=O)C1CN(Cc2ccc(OC)cc2)CCS(=O)(=O)N1Cc1ccc(Cl)cc1 (stereo unspecified)	-2	/	/	/	/	/	/	/
Fc1cccc(Cn2ccc3ccc(-c4ccc5ccn(Cc6cccc(F)c6)c5c4)cc32)c1	-1	/	/	/	/	/	/	/
COc1ccccc1N=CC1=C(O)CC(c2ccccc2)CC1=O (stereo unspecified)	-1	10	28	100*	-27	96	94*	13*
Cc1cc(C)cc(NCc2cc(=O)oc3cc(C)c(O)cc23)c1	-3	-3	19	16	-19	105	/	/
Cc1cc(C(=O)NC(=S)Nc2ccccc2N2CCOCC2)ccc1[N+](=O)[O-]	-5	21	51	12	-51	94	/	/
O=C(O)/C=C/C(=O)NC1CCCCC1	-4	-6	6	-2	-6	108	/	/
COc1ccc(Br)cc1/C=C/C(=O)NC(=S)Nc1ccc(CN2CCOCC2)cc1	-2	7	14	35	-14	132	/	/
CCc1noc(C)c1C(=O)Nc1nc(-c2ccc(F)cc2)c(C)s1	-4	-12	57	95*	-57	102	85*	28*
O=C(CNC(=O)c1ccccc1)N/N=C/c1cn[nH]c1-c1ccccc1	-2	18	16	146*	-16	126	92*	20*
CCOC(=O)c1sc(NC(=O)COc2ccc3c(c2)OCO3)nc1C	-1	-18	/	3	/	104	/	/
CCOc1ccccc1NC(=O)Nc1ccc2c(c1)OCO2	5	-1	57	103*	-57	94	115*	97*
S=C1NC(c2cccs2)=CC(c2ccc(Br)cc2)N1 (stereo unspecified)	-2	-16	?	117*	-77	133	111*	60*
Nc1nc2ccc(Cl)cc2c2nc(-c3ccco3)nn12	/	-31	/	107*	/	98	248*	34*
O=C(C(=O)N1CCN(S(=O)(=O)c2ccccc2)CC1)c1cccc(C(F)(F)F)c1	1	/	/	/	/	/	/	/
COc1ccc(Nc2nc(-c3cc4cccc(OC)c4oc3=O)cs2)cc1	-1	15	58	3	-58	109	/	/
Clc1cc2nc(-c3cccnc3Cl)[nH]c2cc1Cl	1	-1	14	113*	-14	99	108*	45*
O=C(Nc1cccc(Cl)c1)Nc1ccnc(-c2cccnc2)n1	-4	12	46	148*	-46	121	129*	12*
CC(C)CN1C(=O)N2CCc3ccccc3C2CS1(=O)=O (stereo unspecified)	1	/	/	/	/	/	/	/
COC(=O)c1cc(C)[nH]c2c(C)cc3nc4ccccc4c3c12	-2	-4	10	95*	-10	91	100*	156*
CN(C(=O)/C=C/c1ccc2c(c1)OCO2)c1ccccc1	1	0	-6	97*	6	102	79*	114*
COc1ccc(/C=N/c2c(-c3ccc(OC)cc3)nc3n2CCS3)cc1	-2	20	70	-1	-70	91	/	/
Cc1cc2c(c(=O)o1)[C@@]1(C(=O)N(C)c3cccc(Br)c31)C1=C(CCCC1=O)O2	-8	/	/	/	/	/	/	/
SMILES	SMARCA2 activ	Hep lipid drop	SR-BI DiI inh	AHR act	SR-BI uptake up	Yeast superoxide	AHR act confirm	PXR counter
CC(=O)Oc1ccccc1N(C(C)=O)S(=O)(=O)c1ccc2ccccc2c1	2	-7	-23	-3	23	94	/	/
CC(C)(C)c1ccc(-c2cn(C[C@H](Cc3ccccc3)n3c(=O)c4ccccc4n3Cc3ccno3)nn2)cc1	-3	/	/	/	/	/	/	/
CCc1noc(C)c1C(=O)N1CCN(CC(=O)OC)CC1	-4	/	/	/	/	/	/	/
Cc1c(O)ccc2c(CC(=O)N[C@@H](Cc3ccccc3)C(=O)O)cc(=O)oc12	1	/	-28	/	28	99	/	/
O=C(Nc1ccc(Cl)c(Cl)c1)c1ccc(Cl)c(Cl)c1	1	-6	67	168*	-67	89	159*	33*
CC(C)C(=O)Nc1cccc(NC(=O)c2cccc(F)c2)c1	-2	1	0	19	0	83	/	/
COCCn1c(SCC(=O)NCCc2ccc(OC)c(OC)c2)nc2c([nH]c3ccccc32)c1=O	-1	-6	-10	20	10	91	/	/
Cc1ccc(C)c2sc(NC(=O)C3CC3)nc12	5	19	27	92*	-27	89	121*	/
COC(=O)C1CN(CCc2ccccc2)CCS(=O)(=O)N1Cc1ccc(C(F)(F)F)cc1 (stereo unspecified)	-3	/	/	/	/	/	/	/
COc1ccc(C(=O)c2oc3ccccc3c2NC(C)=O)cc1	2	2	43	173*	-43	100	148*	14*
O=C(Nc1nc2c(s1)COc1ccccc1-2)c1cccs1	7	/	27	129*	-27	86	129*	16*
CCOc1ccc(/C=N/NC(=O)c2ccccc2NC(=O)c2ccc(OC)cc2)cc1	2	20	38	106*	-38	108	13	31*
CCOc1ccc(-c2nonc2NC(=O)c2ccco2)cc1OCC	4	4	-4	1	4	99	/	/
Cc1ccc2c(C)c(C(=O)N3CCN(c4cnccn4)CC3)oc2c1C	-3	9	-3	92*	3	105	114*	25*
Cc1ccc(C(=O)N/N=C\c2ccc3c(c2)OCO3)cn1	1	11	-6	7	6	105	/	/
O=C1c2ccccc2C(O)(c2ncc[nH]2)N1CCc1ccccc1 (stereo unspecified)	-4	-24	-24	98*	24	107	105*	24*
COc1ccc(C(=O)Nc2ccc3c(c2)OCCO3)cc1[N+](=O)[O-]	-1	1	58	-2	-58	69	/	/
Cc1c(C(=O)N2c3ccccc3CC2C)oc2ccccc12 (stereo unspecified)	5	6	39	85*	/	124	74*	28*
CC(NC(=O)C=Cc1ccco1)C(=O)NC(Cc1ccccc1)C(N)=O (stereo unspecified)	2	/	/	/	/	/	/	/
COc1ccccc1NC(=O)c1sc2nc(-c3ccco3)ccc2c1N	/	-3	31	106*	-31	108	95*	21*
COC(=O)C1CN(C2CCCC2)CCS(=O)(=O)N1Cc1ccc(OC)cc1 (stereo unspecified)	1	/	/	/	/	/	/	/
O=C1N/C(=N\c2ccccn2)SC1Cc1ccccc1Cl (stereo unspecified)	-1	4	1	80*	-1	123	89*	34*
S=C(NCc1ccc2[nH]c3c(c2c1)CCCC3)Nc1ccccc1	-1	-1	36	112*	-36	116	71*	36*
